Laboratory results as given in ChEMBL document CHEMBL4513216, “Probing the Open Global Health Chemical Diversity Library for Multistage-Active Starting Points for Next-Generation Antimalarials” (ACS Infect Dis, 2020).

Test: Toxicity liver stage against HepG2, at 10uM
Assay type: cell-based
Set-up: test concentration 10 uM, cell line HepG2-A16-CD81EGFP
Conditions: human, HepG2-A16-CD81EGFP cells; read-out: INHIBITION
Procedure, shortened: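 Uninfected HepG2-A16-CD81EGFP cells, 3 × 10^3 per well, 1536-well, plated on prespotted compound at 10 μM final, parasite-free screening media added to match infected plates; puromycin 10 μM positive, DMSO 0.5% negative; run in parallel with 48 h PbLuc assay at 37 °C, 5% CO2; viability by CellTiter-Glo luminescence, normalized to controls.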

Point of comparison: `O=C(C1CCCO1)N1CCc2onc(-c3ccc(Cl)cc3)c2C1` (configuration not stated), cytotoxicity at 10 µM -65.8%. Against it:
- CC(C)NC(=O)C[C@@H]1CCNC[C@@H]1Cc1cc(-c2ccccc2)on1 — higher, -0.626%
- CC(C)(C)CN1CC(COc2ccccc2)Oc2ccncc2S1(=O)=O (configuration not stated) — higher, -65.3%
- CC(C)n1ncc2c1NC(=O)CC21C(=O)Nc2c(Br)cc(Cl)cc21 (configuration not stated) — higher, 5.99%
- O=C(CCNC(=O)c1cnccn1)Nc1ncc[nH]1 — higher, -44.7%
- O=c1ccc(-n2ccnc2)nn1CCNS(=O)(=O)c1ccc(Br)cc1 — higher, -7.21%
- O=C(C1CC=CC1)N1CCC2(CCN(Cc3cccc(F)c3)CC2)C1 — higher, -4.48%
- Cc1ccc(C(=O)Oc2cc(=O)n3cccc(C)c3n2)cc1 — higher, 5.62%
- Cc1cc(NC(=O)CCn2nc(C)c3ccccc32)n(C(C)C)n1 — higher, 4.95%
- CC(=O)Nc1ccc(CCC2(NC(=O)C3CC3)CCCCC2)cn1 — higher, 13.4%
- Cc1nc2c(c(NCCCN3CCOCC3)n1)CCN(C)C2 — higher, 8.12%
- CCN1CCCC(O)(c2nc(C)c(CCOc3ccc(F)cc3)s2)CC1 (configuration not stated) — higher, -22.4%
- Cc1cccc(CN2CCOC(C)(C(=O)N3CCOCC3)C2)n1 (configuration not stated) — higher, -9.19%
- COCCN(C(=O)c1ccccn1)c1nc2c(s1)CCc1c-2cnn1C — higher, -13.8%
- Cc1cc(-c2ccccc2C(=O)O)nc(C2CCCCN2C)n1 (configuration not stated) — higher, -0.168%
- CC(C)NC(=O)N1CCC(c2nnc3n2CCNC3)CC1 — higher, 10.4%
- COc1ccc2c(c1)CC(NCc1cccc(NC(C)=O)c1)CC2 (configuration not stated) — higher, -39.2%
- O=c1oc(-c2ccc(F)cc2)nn1CC1CCCCO1 (configuration not stated) — higher, 2.35%
- O=C(NCC1(O)CCC1)c1c(O)cc(F)cc1F — higher, 6.22%
- CCCN(Cc1ccccc1O)C(=O)Nc1cnn(CCOC)c1 — higher, 23.8%
- COc1ccc(C2CCN(S(=O)(=O)CCCC#N)CC2)cc1 — higher, 7.13%
- CC(C)c1csc(C2CCCN(C(=O)c3ccc[nH]3)C2)n1 (configuration not stated) — higher, -48.6%
- O=C(C1CCCCN1Cc1nccn1CC(F)(F)F)N1CCCC1 (configuration not stated) — higher, 14.2%
- Cn1c(=O)[nH]c2cc(C(=O)OCCCn3ccccc3=O)ccc21 — higher, 1.34%
- CCC(CC)C(=O)NCC1(NC(C)c2ccccc2)CCOCC1 (configuration not stated) — higher, 14.7%
- Cc1cnc(CN(C)Cc2cc3c(cc2OC(F)F)OCO3)o1 — higher, -8.78%
- Cc1cnc(CN(C)C2CCN(Cc3ccc(Cl)s3)C2)o1 (configuration not stated) — higher, 5.33%
- O=c1oc(-c2cccs2)nn1CC(O)c1ccc2c(c1)CCC2 (configuration not stated) — higher, 5.33%
- COCCN1CCCC1c1cccc2c1OCCO2 (configuration not stated) — higher, -9.54%
- Fc1ccc(OCC2CCCO2)c(NCc2cn3cccnc3n2)c1 (configuration not stated) — higher, -6.31%
- COCCN(Cc1cccnc1)S(=O)(=O)c1cc(C)ccc1F — higher, 10.3%
- COc1cccc2c1OCC(NC(=O)NCCc1ccccn1)C2 (configuration not stated) — higher, 5.69%
- CCN(CC)C(=O)CN(C)C(=O)c1ccc(-c2ccsc2)nc1C — higher, 18.1%
- CCCc1nnc(NC(=O)N2CCCC2c2ccncc2)s1 (configuration not stated) — higher, 5.36%
- COC(=O)C(C)N1CCCc2cc(OC)ccc2C1 (configuration not stated) — higher, 11%
- CC(C)Cc1nc(CN(C)CCOc2ccc(F)cc2)no1 — higher, -4.68%
- Cn1cnnc1C1CCCN(C(=O)c2cc(-c3ccccc3)on2)C1 (configuration not stated) — higher, 7.36%
- CC(NC(=O)Cc1cccs1)(C(N)=O)c1cccc(Cl)c1 (configuration not stated) — higher, 11.3%
- Cc1cc(CS(=O)(=O)C(C)C(=O)N(C)c2ccccc2)on1 (configuration not stated) — higher, 2.74%
- CN(CC1CCN(CCO)CC1)CC(O)c1ccc(F)cc1F (configuration not stated) — higher, -59.3%
- Cc1ccc2c(c1)OC(C)CN2C(=O)Cc1ccc(C)nc1 (configuration not stated) — higher, -44.2%
- CN1Cc2ccccc2CC2(CCN(C(=O)[C@H]3CCCO3)CC2)C1=O — lower, -113%
- CC(=O)N1CCC(c2nnc3ccc(C(=O)NCCN(C)C)cn23)C1 (configuration not stated) — lower, -104%
- O=C(COc1ccc(F)cc1)N1CCO[C@H]2[C@@H](OCC3CC3)CC[C@@H]21 — lower, -101%
- Cc1noc([C@H]2C[C@H]3CN(C(=O)C4CCOCC4)CC[C@@H]3O2)n1 — lower, -72.6%
- CN(C)Cc1csc(-c2nccn2CCc2cccnc2)c1 — higher, -51.2%
- CCc1ncc(C(=O)N(C)CCc2nc3cc(OC)ccc3[nH]2)cn1 — higher, -47.4%
- COC(=O)NCC(=O)N1CCCn2nc(CN3CC[C@H](F)C3)cc2C1 — higher, 13%
- CNc1ccnc(N2CC[C@@](O)(C3CCOCC3)[C@H](C)C2)n1 — higher, 8.64%
- Cc1ccc(N2CCN(c3ccccc3C)CC2C)nn1 (configuration not stated) — higher, 13.2%
- Cc1ccc(-n2cccn2)cc1S(=O)(=O)N1C[C@H](C2CC2)[C@@H](N)C1 — higher, 0.479%
- CCc1nnc(CN(C)c2nccc(CCC(F)(F)F)n2)o1 — higher, 7.4%
- CCCc1nnc2sc(CC3CN(Cc4ccccc4)CCO3)nn12 (configuration not stated) — higher, 5.3%
- CCC(CNc1ncnc2oc(C)nc12)Cc1ccccc1 (configuration not stated) — higher, 1.23%
- CCNCCOc1ccc(-c2cc(N)nc3[nH]ccc23)cc1 — higher, 24.3%
- CCSCCn1cc(-c2ncc[nH]2)nn1 — higher, -41.4%
- OC1(CN2CCCCC2)CCN(c2ccc(C(F)(F)F)cn2)C1 (configuration not stated) — higher, -11%
- Cc1nn(C)cc1-c1ccnc(NCCN)n1 — higher, -0.571%
- CN(C)CCCN(C)c1nccc(N2CCN[C@H]3CS(=O)(=O)C[C@H]32)n1 — higher, -0.0813%
- CCCS(=O)(=O)N1CCN(c2ccnc(N3CCCCC3)n2)CC1 — higher, 0.805%
- CNC(=O)Cn1c(-c2ccco2)nn(-c2ccccc2OC)c1=O — higher, 2.51%
- CC(=O)NCC1CCN(c2cc(C(C)C)nc3ccnn23)CC1 — higher, 6.64%
- CN1CCCC[C@@H]2[C@H]1[C@@H](c1ccccc1)CCN2C(=O)c1ccccc1 — higher, -4.3%
- O=C(Cc1ccsc1)N1CCCC(c2n[nH]c3nccnc23)C1 (configuration not stated) — higher, 1.98%
- COc1c(CNC2CCc3cc(Cl)ccc32)c(C)nn1C (configuration not stated) — higher, 5.64%
- CCCc1nc(CNCC2CCCN2c2cccnn2)no1 (configuration not stated) — higher, -9.52%
- CS(=O)(=O)NC1CCN(C(=O)NCc2cccnc2)CC1 — higher, 0.796%
- COc1ccccc1N1CCC(CNCc2cccc(OC)c2OC)C1 (configuration not stated) — higher, 0.445%
- CC(C)(C)c1nnc(CN2CCOC(Cn3cccn3)C2)o1 (configuration not stated) — higher, -10.2%
- COc1cc(CNCc2ccc(NC(=O)NC(C)C)cc2)cc(OC)c1 — higher, 0.347%
- CC(C)c1nc(CC(=O)Nc2nc(CN3CCCCCC3)cs2)cs1 — higher, 6.02%
- CCN1CCC2(CC1)OCCN2C(=O)c1cc(Cl)c(OC)c(Cl)c1 — higher, 9.31%
- Cc1ncc(CNCCO)c2cc(C(=O)c3ccc(Br)cc3)oc12 — higher, 15.2%
- CN1C(=O)CCC12CCCN(Cc1nccs1)C2 (configuration not stated) — lower, -68.8%
- CCOc1ccc(CNCC(O)c2ccccc2)cc1Cl (configuration not stated) — higher, -3.4%
- CC1CCN(C(=O)[C@@H]2C[C@H]3OCC[C@H]3N(Cc3ccoc3)C2)CC1 — lower, -72.5%
- Cc1cccc(N2CCOCC3(C2)CN(c2ccccc2)C(=O)CO3)n1 (configuration not stated) — higher, -4.53%
- O=C(CSc1nnc(N2CCNCC2)s1)Nc1ccccc1 — higher, 2.84%
- CNC(=O)COC1COC2(CCN(Cc3ccncc3F)CC2)C1 (configuration not stated) — higher, 7.37%
- Cc1cccc(CN2CCC3(CCN(c4cccnc4)C3=O)C2)n1 (configuration not stated) — higher, -1.63%
- CN(Cc1cn2c(n1)CN(Cc1ccc(F)cc1)CC2)Cc1ccco1 — lower, -77%
- CCn1ncc2c1CN(CCc1cccc(Cl)c1)CC2COC (configuration not stated) — lower, -98.4%
